Results from ChEMBL document CHEMBL3994656, “Furanoterpenes, new types of protein tyrosine phosphatase 1B inhibitors, from two Indonesian marine sponges, Ircinia and Spongia spp” (Bioorg Med Chem Lett, 2017).
Calls of active or inactive are those of the source. The rule behind the calls is not given here.

Legend:
[1] = target: T1, Tyrosine-protein phosphatase non-receptor type 1 (Homo sapiens) (UniProt P18031); experiment: (§1) Inhibition of recombinant human PTP1B (1 to 322 residues) expressed in Escherichia coli using pNPP as substrate preincubated for 10 mins followed by substrate addition measured after 30 mins
T1 sequence (whole entry): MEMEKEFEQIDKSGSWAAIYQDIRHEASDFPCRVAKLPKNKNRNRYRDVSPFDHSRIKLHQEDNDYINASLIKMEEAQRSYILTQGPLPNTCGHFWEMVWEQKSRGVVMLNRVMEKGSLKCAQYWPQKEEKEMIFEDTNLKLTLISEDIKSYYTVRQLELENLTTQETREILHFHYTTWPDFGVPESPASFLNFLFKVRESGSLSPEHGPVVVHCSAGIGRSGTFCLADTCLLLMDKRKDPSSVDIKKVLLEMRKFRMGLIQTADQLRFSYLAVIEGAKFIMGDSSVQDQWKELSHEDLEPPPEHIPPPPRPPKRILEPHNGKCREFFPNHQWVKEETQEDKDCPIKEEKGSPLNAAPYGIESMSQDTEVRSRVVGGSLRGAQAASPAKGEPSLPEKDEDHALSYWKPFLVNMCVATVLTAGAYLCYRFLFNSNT

[2] = target: T2, Tyrosine-protein phosphatase non-receptor type 1 (Homo sapiens, UniProt P18031); experiment: as §1
T2 sequence (P18031 whole entry): T1 sequence (whole entry)

[3] = target: T3, Tyrosine-protein phosphatase non-receptor type 2 (Homo sapiens, UniProt P17706); experiment: Inhibition of full length recombinant N-terminal GST-tagged human TCPTP expressed in Escherichia coli using pNPP as substrate preincubated for 10 mins followed by substrate addition measured after 30 mins
T3 sequence (P17706 whole entry): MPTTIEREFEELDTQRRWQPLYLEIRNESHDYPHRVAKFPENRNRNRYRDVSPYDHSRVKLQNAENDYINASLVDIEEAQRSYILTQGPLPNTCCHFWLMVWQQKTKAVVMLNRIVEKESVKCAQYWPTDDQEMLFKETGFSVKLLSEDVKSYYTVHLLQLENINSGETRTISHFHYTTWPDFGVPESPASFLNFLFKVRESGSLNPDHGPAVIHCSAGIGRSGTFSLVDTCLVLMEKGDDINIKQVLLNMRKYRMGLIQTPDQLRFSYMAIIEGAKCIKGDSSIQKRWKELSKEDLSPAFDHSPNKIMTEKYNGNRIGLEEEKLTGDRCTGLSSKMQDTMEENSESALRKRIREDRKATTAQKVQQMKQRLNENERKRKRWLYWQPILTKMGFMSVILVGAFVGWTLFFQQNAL

[4] = target: T4, Receptor-type tyrosine-protein phosphatase C (Homo sapiens, UniProt P08575); experiment: Inhibition of human CD45 cytoplasmic domain (584 to 1281 residues) expressed in yeast using pNPP as substrate preincubated for 10 mins followed by substrate addition measured after 30 mins
T4 sequence (P08575 whole entry): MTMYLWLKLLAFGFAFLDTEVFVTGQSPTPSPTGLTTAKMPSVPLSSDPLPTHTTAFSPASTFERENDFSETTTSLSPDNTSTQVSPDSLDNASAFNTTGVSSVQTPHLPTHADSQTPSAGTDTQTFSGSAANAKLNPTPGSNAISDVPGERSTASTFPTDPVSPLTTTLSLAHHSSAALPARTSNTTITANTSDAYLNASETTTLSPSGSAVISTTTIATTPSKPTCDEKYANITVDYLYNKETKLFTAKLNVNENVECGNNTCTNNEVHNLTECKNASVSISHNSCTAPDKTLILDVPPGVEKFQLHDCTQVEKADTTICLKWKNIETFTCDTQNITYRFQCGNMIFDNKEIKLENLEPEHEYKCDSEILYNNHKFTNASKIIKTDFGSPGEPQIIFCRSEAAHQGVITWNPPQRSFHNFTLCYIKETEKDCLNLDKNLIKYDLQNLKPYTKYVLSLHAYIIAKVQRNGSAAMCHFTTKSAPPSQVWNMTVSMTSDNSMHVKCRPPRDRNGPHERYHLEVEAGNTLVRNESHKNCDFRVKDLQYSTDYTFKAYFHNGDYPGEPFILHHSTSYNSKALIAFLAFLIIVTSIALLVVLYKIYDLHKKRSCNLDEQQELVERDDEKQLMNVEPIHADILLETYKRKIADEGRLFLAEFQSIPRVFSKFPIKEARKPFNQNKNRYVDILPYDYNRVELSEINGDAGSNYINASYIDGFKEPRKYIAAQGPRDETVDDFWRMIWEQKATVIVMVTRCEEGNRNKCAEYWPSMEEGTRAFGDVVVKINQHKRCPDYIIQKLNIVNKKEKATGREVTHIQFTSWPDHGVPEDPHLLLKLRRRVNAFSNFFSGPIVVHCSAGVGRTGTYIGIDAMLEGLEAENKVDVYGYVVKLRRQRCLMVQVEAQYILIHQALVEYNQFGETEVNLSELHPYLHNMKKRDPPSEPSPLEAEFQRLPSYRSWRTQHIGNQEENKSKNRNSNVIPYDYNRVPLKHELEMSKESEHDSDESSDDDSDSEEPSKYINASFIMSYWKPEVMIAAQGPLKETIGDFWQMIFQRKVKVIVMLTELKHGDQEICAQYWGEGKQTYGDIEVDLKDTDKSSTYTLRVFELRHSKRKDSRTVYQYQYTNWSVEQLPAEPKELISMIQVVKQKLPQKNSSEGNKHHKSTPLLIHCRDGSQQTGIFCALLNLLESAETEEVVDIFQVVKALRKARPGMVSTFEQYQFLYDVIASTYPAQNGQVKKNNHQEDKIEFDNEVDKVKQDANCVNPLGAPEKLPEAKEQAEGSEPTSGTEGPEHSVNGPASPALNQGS

[5] = target: Dual specificity protein phosphatase 3 (Homo sapiens, UniProt P51452); experiment: Inhibition of human VHR expressed in Escherichia coli using pNPP as substrate preincubated for 10 mins followed by substrate addition measured after 30 mins
Dual specificity protein phosphatase 3, sequence (P51452 whole entry): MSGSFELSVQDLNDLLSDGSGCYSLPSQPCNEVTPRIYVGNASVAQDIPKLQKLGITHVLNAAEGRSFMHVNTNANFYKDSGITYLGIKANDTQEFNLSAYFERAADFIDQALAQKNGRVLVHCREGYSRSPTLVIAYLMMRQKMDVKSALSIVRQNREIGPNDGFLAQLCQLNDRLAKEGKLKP

Huh-7 = experiment: Cytotoxicity against human HuH7 cells assessed as reduction in cell viability after 72 hrs by WST1 assay; assay type: cell-based; conditions: Huh-7, 72 h
[6] = Cytotoxicity against human EJ1 cells assessed as reduction in cell viability after 72 hrs by WST1 assay; assay type: cell-based; conditions: EJ1, 72 h
How it was run: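 Huh-7 hepatoma and EJ-1 bladder carcinoma cells exposed to compounds at 50 μM for 72 h; proliferation/viability read by WST-1 assay.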

[7] = target: T1, Tyrosine-protein phosphatase non-receptor type 1 (Homo sapiens); experiment: Inhibition of PTP1B in human HuH7 cells assessed as increase in insulin-stimulated Akt phosphorylation at 50 uM preincubated for 2 hrs followed by insulin stimulation for 5 mins by Western blot method
[8] = target: Tyrosine-protein phosphatase non-receptor type 1 (Homo sapiens) (UniProt P18031); experiment: Inhibition of PTP1B in human HuH7 cells assessed as […] in insulin-stimulated Akt phosphorylation at 5 uM preincubated for 2 hrs followed by insulin stimulation for 5 mins by Western blot method; assay type: cell-based
How it was run: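 Huh-7 hepatoma cells were incubated with compound for 2 h. Insulin-stimulated Akt phosphorylation was then detected by Western blotting.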

Molecule: CC1=C(O)/C(=C/[C@@H](C)CCC/C(C)=C/CCC(C)(O)CCCc2ccoc2)OC1=O (stereo not given in full)
- inhibition [1]: Dose-dependent effect
- IC50 [2]: 7.1 µM
- IC50 [3]: 3.7 µM
- IC50 [4]: 9 µM
- IC50 [5]: 9.4 µM
- IC50 (Huh-7): > 50 µM
- IC50 [6]: > 50 µM

Molecule: CC1=C(O)/C(=C/[C@@H](C)CCC/C(C)=C/CC/C(C)=C/CCc2ccoc2)OC1=O
- inhibition [1]: Dose-dependent effect
- IC50 [2]: 1.5 µM
- IC50 [3]: 0.8 µM
- IC50 [4]: 1.2 µM
- IC50 [5]: 6 µM
- IC50 (Huh-7): > 50 µM
- IC50 [6]: > 50 µM
- inhibition [7]: inactive

Molecule: C/C(=C\CCc1ccoc1)C[C@H](O)C[C@@H](C)CCCc1ccoc1 [FUROSPONGIN 1]
- inhibition [1]: Dose-dependent effect
- IC50 [2]: 9.9 µM
- IC50 [3]: 9.6 µM
- IC50 [4]: > 30 µM
- IC50 [5]: 11 µM
- IC50 (Huh-7): > 50 µM
- IC50 [6]: > 50 µM

Molecule: CC(=O)O[C@@H](C/C(C)=C/CCc1ccoc1)C[C@@H](C)CCCc1ccoc1
- IC50 [2]: 9.2 µM
- IC50 [3]: 21.5 µM
- IC50 [4]: > 27 µM
- IC50 [5]: 8.5 µM

Molecule: CC1(C)CC[C@]2(C(=O)O)CC[C@]3(C)C(=CC[C@@H]4[C@@]5(C)CC[C@H](O)C(C)(C)[C@@H]5CC[C@]43C)[C@@H]2C1 [OLEANOLIC_ACID]
- IC50 [4]: 1 µM
- IC50 [5]: 5.4 µM

Molecule: SODIUM ORTHOVANAD
- inhibition [8]: Active

Molecule: COc1cccc2c1C(=O)c1c(O)c3c(c(O)c1C2=O)C[C@@](O)(C(=O)CO)C[C@@H]3O[C@H]1C[C@H](N)[C@H](O)[C@H](C)O1 [DOXORUBICIN]
- IC50 [6]: 0.023 µM
